Legend:
Format in all cases: functional, cell-based
[1] = Cytotoxicity against human MCF7 cells assessed as inhibition of cell proliferation after 48 hrs by MTT assay; conditions: MCF7, 48 h
Summary of the method: (§1)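 Cells grown in DMEM with 10% FBS, 100 U/mL penicillin, 100 μg/mL streptomycin, 37 °C, 5% CO2. Seeded 5 × 10^3 cells/well, 12 h, then exposed to compounds for 48 h. MTT (5 mg/mL stock) added for 4 h at 37 °C, formazan dissolved in DMSO, absorbance read at 570 nm. IC50 relative to untreated control. Triplicate, repeated twice; cis-platinum as positive control.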

[2] = Cytotoxicity against human MKN28 cells assessed as inhibition of cell proliferation after 48 hrs by MTT assay; conditions: MKN-28, 48 h; summary of the method: as §1
[3] = Cytotoxicity against human A549 cells assessed as inhibition of cell proliferation after 48 hrs by MTT assay; conditions: A549, 48 h; summary of the method: as §1

Row | Structure (SMILES) | IC50 [1] [µM] | IC50 [2] [µM] | IC50 [3] [µM]
1 | CC(C)(O)[C@@H]1[C@@H](O)[C@H]([C@@H]2CC=C3[C@]4(C)[C@H](O)C[C@H]5C(C)(C)[C@H](O)CC[C@]5(C)[C@H]4CC[C@]32C)C[C@H]1O | > 10 | > 10 | > 10
2 | CO[C@H]1O[C@@H](C=C(C)C)C[C@H]1[C@@H]1CC[C@]2(C)C3=CC[C@H]4C(C)(C)[C@@H](O)CC[C@]4(C)[C@H]3CC[C@@]12C | > 10 | > 10 | > 10
3 | C[C@@H](C[C@@H](O)[C@H](O)C(C)(C)O)[C@@H]1CC[C@]2(C)C3=C(C(=O)C[C@@]12C)[C@@]1(C)CCC(=O)C(C)(C)[C@@H]1CC3=O | > 10 | > 10 | > 10
4 | CCCCCC(=O)O[C@@H]1C[C@]2(C)C(=CC[C@H]2[C@]2(O)C[C@@H]([C@@H](O)C(C)(C)O)O[C@H]2OC)[C@]2(C)[C@H](O)C[C@H]3C(C)(C)C(=O)C=C[C@]3(C)[C@@H]12 | > 10 | > 10 | > 10
5 | CC(C)=CCC[C@H](C(=O)O)[C@@H]1CC[C@]2(C)C3=CC[C@@H]4[C@](C)(CC[C@H](O)[C@]4(C)CO)[C@H]3CC[C@@]12C | > 10 | 9.1 | > 10
6 | CCO[C@H]1O[C@@H]([C@H](O)C(C)(C)O)C[C@H]1[C@@H]1CC[C@]2(C)C3=CC=C4C(C)(C)C(=O)CC[C@]4(C)C3=CC[C@@]12C | > 10 | > 10 | > 10
7 | C[C@@H](CC[C@H](O)C(C)(C)O)[C@@H]1CC[C@]2(C)C3=CC[C@H]4C(C)(C)C(=O)CC[C@]4(C)[C@H]3CC[C@@]12C | > 10 | 9.1 | > 10
8 | CC(C)(O)[C@H]1OC[C@H]([C@H]2CC[C@]3(C)C4=CC[C@H]5C(C)(C)C(=O)CC[C@]5(C)[C@H]4CC[C@@]23C)C[C@H]1O | 9.9 | 6.7 | 7
9 | C[C@@H](C[C@@H](O)[C@@H](O)C(C)(C)O)[C@@H]1CC[C@]2(C)C3=CC[C@H]4C(C)(C)C(=O)CC[C@]4(C)[C@H]3CC[C@@]12C | 8.5 | 6.9 | 8
10 | CCOC(=O)CC[C@]1(C)[C@H]2CC[C@@]3(C)[C@H]([C@@H](C)CC/C=C(\C)CO)CC[C@]3(C)C2=CC[C@H]1C(C)(C)O | > 10 | > 10 | > 10
11 | CO[C@H]1O[C@H](C=C(C)C)C[C@H]1[C@@H]1CC[C@]2(C)C3=CC[C@H]4C(C)(C)[C@@H](O)CC[C@]4(C)[C@H]3CC[C@@]12C | > 10 | 8.8 | > 10
12 | COC1OC(C=C(C)C)C[C@H]1[C@@H]1CC[C@]2(C)C3=CC[C@H]4C(C)(C)[C@H](O)CC[C@]4(C)[C@H]3CC[C@@]12C (some centres undefined) | > 10 | > 10 | > 10
13 | CCO[C@H]1O[C@@H]([C@H](O)C(C)(C)O)C[C@H]1[C@@H]1CC[C@]2(C)C3=CC[C@H]4C(C)(C)C(=O)CC[C@]4(C)C3=CC[C@@]12C | > 10 | 8.3 | > 10
14 | CCO[C@H]1O[C@H](C(C)(C)O)[C@@H](O)C[C@H]1[C@@H]1CC[C@]2(C)C3=CC[C@H]4C(C)(C)C(=O)CC[C@]4(C)[C@H]3CC[C@@]12C | > 10 | > 10 | > 10
15 | CO[C@@H]1O[C@H](C=C(C)C)C[C@H]1[C@@H]1CC[C@]2(C)C3=CC[C@H]4C(C)(C)[C@H](O)CC[C@]4(C)[C@H]3CC[C@@]12C | > 10 | > 10 | > 10
16 | CCO[C@@H]1O[C@@H]([C@H](O)C(C)(C)O)C[C@H]1[C@@H]1CC[C@]2(C)C3=CC[C@H]4C(C)(C)C(=O)CC[C@]4(C)[C@H]3CC[C@@]12C | > 10 | > 10 | > 10
17 | CO[C@@H]1O[C@H](C=C(C)C)C[C@H]1[C@@H]1CC[C@]2(C)C3=CC[C@H]4C(C)(C)[C@@H](O)CC[C@]4(C)[C@H]3CC[C@@]12C | > 10 | 9.8 | > 10
18 | CCO[C@H]1O[C@H](C=C(C)C)C[C@H]1[C@@H]1CC[C@]2(C)C3=CC[C@H]4C(C)(C)[C@@H](O)CC[C@]4(C)[C@H]3CC[C@@]12C | > 10 | > 10 | > 10
19 | CCO[C@H]1O[C@@H]([C@H](O)C(C)(C)O)C[C@H]1[C@@H]1CC[C@]2(C)C3=CC[C@H]4C(C)(C)C(=O)CC[C@]4(C)[C@H]3CC[C@@]12C | > 10 | > 10 | > 10
20 | C[C@@H](C[C@@H](O)[C@H](O)C(C)(C)O)[C@@H]1CC[C@]2(C)C3=CC(=O)[C@H]4C(C)(C)[C@@H](O)CC[C@]4(C)[C@H]3CC[C@@]12C | > 10 | > 10 | > 10
21 | CCO[C@@H]1O[C@@H](C=C(C)C)C[C@H]1[C@@H]1CC[C@]2(C)C3=CC[C@H]4C(C)(C)[C@@H](O)CC[C@]4(C)[C@H]3CC[C@@]12C | > 10 | 7.9 | 8.3
22 | CC(C)(O)[C@H]1OC[C@H]([C@@H]2CC[C@]3(C)C4=CC[C@H]5C(C)(C)C(=O)CC[C@]5(C)[C@H]4CC[C@@]23C)C[C@H]1O | > 10 | > 10 | > 10
23 | CCO[C@H]1O[C@H](C(C)(C)O)[C@@H](O)C[C@H]1[C@@H]1CC[C@]2(C)C3=CC(=O)[C@H]4C(C)(C)C(=O)CC[C@]4(C)[C@H]3CC[C@@]12C | > 10 | 8.2 | > 10
24 | CCO[C@@H]1O[C@H]([C@@H](O)C(C)(C)O)C[C@H]1[C@@H]1CC[C@]2(C)C3=CC[C@H]4C(C)(C)[C@@H](O)CC[C@]4(C)C3=CC[C@@]12C | > 10 | 9.1 | > 10
25 | COC(=O)[C@@H](CCC=C(C)C)[C@@H]1CC[C@]2(C)C3=CC[C@@H]4[C@](C)(CCC(=O)[C@]4(C)CO)[C@H]3CC[C@@]12C | > 10 | 8.3 | > 10
26 | C[C@@H](C[C@@H](O)[C@H](O)C(C)(C)O)[C@@H]1CC=C2[C@]3(C)[C@H](O)[C@@H](O)[C@H]4C(C)(C)C(=O)CC[C@]4(C)[C@H]3CC[C@]21C | > 10 | > 10 | > 10
27 | C[C@@H](C[C@@H](O)[C@H](O)C(C)(C)O)[C@@H]1CC=C2[C@]3(C)[C@H](O)C[C@H]4C(C)(C)C(=O)CC[C@]4(C)[C@H]3CC[C@]21C | > 10 | > 10 | > 10
28 | CC1(C)OC[C@H]([C@@H]2CC[C@]3(C)C4=CC[C@H]5C(C)(C)[C@H](O)CC[C@]5(C)[C@H]4CC[C@@]23C)C[C@@H](O)[C@@H]1O | > 10 | > 10 | > 10

Source: ChEMBL document CHEMBL3867438, “Cytotoxic Tirucallane and Apotirucallane Triterpenoids from the Stems of Picrasma quassioides” (J Nat Prod, 2016)
